From PubChem
This is a sample that favours compounds with a hit; in the whole collection about 1.1% have one here.
aDG glyco act = increases alpha dystroglycan glycosylation; Pro5-aDG cells, alpha-DG glycosylation AlphaScreen (IIH6); 0% Pro5, 100% B10-LARGE cell signal; 0.22% of 360,000 active; AID 624168; activation, % at 10 µM;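 active = activation of at least 8% versus controls, or a plate z-score of at least 8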;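 also: Pro5 are CHO cells carrying HIG-tagged alpha-DG that lacks glycosylation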
procasp3 activ = activators of human procaspase-3; P42574; 0.11% of 330,000 active; recombinant procaspase-3 D3A, Ac-DEVD-pNA absorbance 405 nm; activation, % at 8.5 µM;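 active = activation above the mean of all tested compounds plus 3 SD, cut at about 21% in these data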;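 also: 0% = DMSO alone and 100% = DMSO wells spiked with extra 5 µM PC-3 D3A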
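assay system = Procaspase-3 D3A mutant | signal = absorbance at 405 nm, 0 and 120 min | times = 1 h preincubation plus 2 h reaction at 25 °C | repeats = single replicate | read-out = % activation between DMSO and enzyme-spiked controls | medium = Zinc-free HEPES saline buffer with Triton X-100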
procasp7 counter = activates human procaspase-7, counter-screen for procaspase-3 activators; P55210; recombinant procaspase-7, Ac-DEVD-pNA absorbance 405 nm; D23A/D198A/D206A triple mutant, cannot self-cleave; scale: DMSO 0, 5 µM enzyme 100; activation, % at 8.5 µM; 0.093% of 330,000 active; AID 463210;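 active = percent activation above the screen-wide mean plus 3 SD, cut at about 25% in these data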
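Assay system: Uncleavable procaspase-7 mutant enzyme | Input: 2 µM procaspase-7 mutant as dispensed | Timing: 1 h compound preincubation, 2 h substrate cleavage, 25 °C | Repeats: One well per compound | Control set: DMSO wells as 0%, DMSO with 5 µM added PC-7 as 100% | Technique: Epi-absorbance of released pNA at 405 nm, two timepoints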
CaV13 FRET inh = Disruptors of the CACNA1D IQ motif to Ca2+-dependent inactivation inhibitor domain association, primary screening, Förster resonance energy transfer in intact living … | HEK cells, CFP/YFP FRET ICDI-IQ, plate reader, 10 min; percent FRET-ratio fall versus neutral wells | inhibition, % at 12.3 µM | 0.098% of 340,000 active;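 active = mean replicate inhibition of at least 30% and at least 1% of replicates passing that level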;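 also: 0% = median of the neutral control wells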
GRK2 aptamer HTS = blocks RNA aptamer binding to human GRK2. P25098. bead flow cytometry, FAM-aptamer displacement from GRK2. inhibition of aptamer binding, % at 10 µM. 0.59% of 330,000 active. AID 488847;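 active = inhibition of aptamer binding above 40%, roughly 3 SD of noise, on plates passing a quality check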;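 also: median bead fluorescence of bound FAM aptamer so fluorescent compounds give negative values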
Target sequence (P25098 whole entry, looked up): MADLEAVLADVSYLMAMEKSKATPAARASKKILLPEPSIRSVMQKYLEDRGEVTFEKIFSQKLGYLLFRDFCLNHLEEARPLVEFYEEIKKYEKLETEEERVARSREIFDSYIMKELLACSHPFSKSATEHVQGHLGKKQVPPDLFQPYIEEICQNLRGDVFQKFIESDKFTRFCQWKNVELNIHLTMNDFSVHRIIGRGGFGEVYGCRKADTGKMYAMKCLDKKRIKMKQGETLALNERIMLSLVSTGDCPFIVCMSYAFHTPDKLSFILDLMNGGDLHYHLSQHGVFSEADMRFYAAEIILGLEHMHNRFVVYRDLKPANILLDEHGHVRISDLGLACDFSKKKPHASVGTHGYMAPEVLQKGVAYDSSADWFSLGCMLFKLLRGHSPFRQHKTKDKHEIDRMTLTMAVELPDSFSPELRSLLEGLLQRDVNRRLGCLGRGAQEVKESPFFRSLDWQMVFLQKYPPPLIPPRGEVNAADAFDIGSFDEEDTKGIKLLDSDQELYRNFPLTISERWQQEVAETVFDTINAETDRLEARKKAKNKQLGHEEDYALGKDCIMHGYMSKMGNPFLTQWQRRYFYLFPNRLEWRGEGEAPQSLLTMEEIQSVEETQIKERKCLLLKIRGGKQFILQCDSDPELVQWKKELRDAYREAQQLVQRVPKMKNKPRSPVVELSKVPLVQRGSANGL
T cell HTS = modulates CD8 T cell binding to vesicles; 2C CD8+ T cell-vesicle binding, flow cytometry; active compounds read low; response (vesicle binding), % at 7 µM; 0.068% of 330,000 active; AID 2052;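 active = response, share of CD8 T cells binding vesicles, and their 90th percentile fluorescence all below set limits, cut at about 80% in these data, passing the limit was not always enough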;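 also: values below 100% mean blocked vesicle binding to the CD8+ T cells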
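Test system: purified 2C TCR transgenic mouse naive CD8+ T cells. Probe or stimulus: QL9-peptide-loaded Drosophila micro-vesicles bearing Ld, ICAM-1 and B7-1. Incubation: binding step 1.5 h, 37 °C, antibody labelling 20 min, ice. Measured by: flow cytometry of vesicle-bound cells.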
proCasp7 act trip = counter-screen: procaspase-7 (human) activation in triplicate; AID 488941; 210 tested, under 10 active; recombinant procaspase-7, Ac-DEVD-pNA absorbance; asp23/198/206-to-Ala mutant, cannot self-cleave; activation, % at 8.5 µM; shares compounds with procasp3 activ;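 active = mean activation above a set limit taken from an earlier procaspase-7 screen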;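 also: 0% = DMSO wells and 100% = DMSO plus 5 µM procaspase-7 enzyme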
proCasp3 confirm = confirmation of human procaspase-3 activators | shares compounds with procasp3 activ | recombinant PC-3 D3A, Ac-DEVD-pNA absorbance 405 nm; 100% is higher-enzyme control | activation, % at 8.5 µM | 10% of 210 active;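 active = mean activation above a set limit carried over from the earlier primary screen, cut at about 22% in these data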
* marks the source's active call; other numbers are inactive results; i = inactive; / = no result shown.

SMILES	aDG glyco act	procasp3 activ	procasp7 counter	CaV13 FRET inh	GRK2 aptamer HTS	T cell HTS	proCasp7 act trip	proCasp3 confirm
O=C(/C=C1\NC2(CCCC2)Cc2ccccc21)C(=O)N/N=C/c1ccccc1O	0	24*	0	-6	2	103	24	32*
COc1ccccc1[C@@H]1C(c2ccccc2)=NN(c2ccccc2)[C@H]1C(=O)N1CCOC1=O	0	11	23	-6	0	/	/	/
CCn1c(NCc2cccc(OC)c2OC)nc2ccccc21	0	22*	17	-5	1	310	4	2
CS(=O)(=O)NNC(=O)Cn1nnc(-c2ccc(OCc3ccccc3Cl)cc2)n1	0	-2	-5	-5	0	346	/	/
Cc1ccc([C@H]2C(C(=O)O)=CC[C@@H](c3ccc(Cl)c(Cl)c3)N2S(=O)(=O)c2ccc(C)cc2)cc1	0	1	-8	-7	3	199	/	/
Nc1nc2c(ncn2[C@@H]2O[C@H](C(=O)NCCc3c[nH]c4ccccc34)[C@@H](O)[C@H]2O)c(=O)[nH]1	/	/	/	-4	/	/	/	/
C#CCN(C[C@H]1[C@H](OC(=O)NCCCCCC)[C@H](OC(=O)NCCCCCC)CN(C(=O)OC(C)C)N1C(=O)OC(C)C)S(=O)(=O)c1ccc(C)cc1	/	/	/	-7	/	/	/	/
Cc1cnc(C(=O)OCC(=O)c2ccccc2)cn1	0	-5	-3	-14	1	334	/	/
COc1ccc(C2CC(c3ccc(Cl)cc3)=NN2c2ccc(S(N)(=O)=O)cc2)cc1 (stereo not drawn)	2	33*	8	-4	0	/	-23	-12
COc1ccc(C(CC(=O)N2CCCC2)c2c(OC)cc(OC)c3c(-c4ccccc4)cc(=O)oc23)cc1 (stereo not drawn)	0	5	10	-5	12	288	/	/
CCN(CC)CCNC(=O)c1cc(-c2cccnc2)nc2ccc(S(=O)(=O)N3CCC(C)CC3)cc12	0	7	-6	-7	35	433	/	/
COc1ccc(OC)c(/C=C/C(=O)OCC(=O)Nc2cccc(Oc3ccccc3)c2)c1	0	23*	17	-3	10	224	-22	-14
CC(=O)c1ccc(-c2cccs2)s1	0	29*	24	9	0	i	-20	-13
Cc1cc(C(=O)N2CCC(C)(C(=O)NS(=O)(=O)C3CC3)C2)n(C(C)(C)C)n1 (stereo not drawn)	0	/	/	-12	/	/	/	/
Cc1c(O)ccc2c(CN3CCN(C/C=C/c4ccccc4)CC3)cc(=O)oc12	0	24*	23	-4	2	171	-20	-15
O=[N+]([O-])c1cccc(-c2cn3nc(-c4ccccc4)c(-c4ccccc4)nc3n2)c1	0	2	7	-4	14	116	/	/
O=C1OCCN1C(=O)[C@H]1[C@H](c2ccc(Cl)cc2)C(c2ccc(F)cc2)=NN1c1ccc(Br)cc1	0	27*	16	-6	1	/	-23	-13
O=C(Nc1cc(S(=O)(=O)N2CCOCC2)ccc1N1CCOCC1)c1ccccc1F	0	23*	-2	-6	0	438	2	3
CC(C)[C@H](NC(=O)c1cccc(CN(Cc2ccccc2)C(=O)c2ccccc2)c1)C(=O)O	0	0	6	-14	1	439	/	/
Cc1ccc(C2Nc3ccc4ccccc4c3C3=C2C(=O)CC(C)(C)C3)o1 (stereo not drawn)	1	46*	15	-7	0	477	18	8
CSc1nc(-c2ccco2)nn1C(=O)c1ccccc1	0	4	8	/	0	147	/	/
CC(=O)Oc1cccc2c1C(=O)c1c(OC(C)=O)cc(C(=O)O)cc1C2=O	0	26*	16	-6	2	572	17	32*
C=CCn1c(=NC(=O)c2cc(-c3cccs3)nc3ccccc23)sc2cc(S(N)(=O)=O)ccc21	0	78*	14	-5	0	286	15	20
Cc1cccn2c(=O)c3cc(C(=O)NCCc4ccccc4)sc3nc12	0	31*	5	-8	0	322	-19	-14
COc1ccc(CN2C[C@H](COCc3ccccc3)Oc3cccc(N4CCCC4)c3S2(=O)=O)cc1	/	/	/	-7	/	/	/	/
SMILES	aDG glyco act	procasp3 activ	procasp7 counter	CaV13 FRET inh	GRK2 aptamer HTS	T cell HTS	proCasp7 act trip	proCasp3 confirm
COC(=O)[C@]12C[C@H](CC(=O)NCc3ccccc3)C(=O)N(CCC3=CCCCC3)C1=C[C@H](COCc1ccccc1)O[C@@H]2C	/	/	/	-11	/	/	/	/
COC(=O)[C@]12C[C@H](CC(=O)NCc3cccs3)C(=O)N(Cc3ccccc3)C1=C[C@H](C(C)C)O[C@@H]2C1CC1	/	/	/	-8	/	/	/	/
COc1ccc(C(=O)NC(C(=O)NCCc2ccc3c(c2)OCCO3)C(C)C)cc1 (stereo not drawn)	0	-5	3	-6	27	328	/	/
COCCNc1ncnc2c1cnn2Cc1ccccc1Cl	0	23*	1	-17	4	457	2	1
COc1ccccc1[C@@H]1C(c2cccc(C)c2)=NN(c2ccccc2)[C@H]1C(=O)N1CCOC1=O	0	24*	18	-5	0	515	-22	-15
Cc1ccc(NC(=O)CN2CCC(C(=O)c3ccc(F)cc3)CC2)cc1	0	38*	8	-4	0	538	2	5
CC(c1nc2ccccc2c(=O)[nH]1)N1CCOCC1 (stereo not drawn)	0	-5	8	-5	0	158	/	/
CO[C@H]1O[C@@H]2O[C@@]3(C)CC[C@H]4[C@H](C)CC[C@@H]([C@H]1C)[C@@]24OO3	/	-2	0	/	2	536	/	/
Cn1c(SCc2ccccc2F)nc2ccccc2c1=O	0	22*	6	-8	0	562	1	3
O=C(NNC(=O)c1ccco1)c1ccc(NS(=O)(=O)c2cccs2)cc1	0	0	2	-6	0	194	/	/
COc1cccc(CN(C)C(=O)c2cc(COc3c(F)cccc3F)on2)c1	0	0	8	4	3	178	/	/
COC(=O)[C@]12C[C@H](CC(=O)NCC3CCCCC3)C(=O)N(CCC3=CCCCC3)C1=C[C@H](C(C)(C)C)O[C@@H]2C	/	/	/	-10	/	/	/	/
C#CCNC(=O)C[C@H]1C[C@@]2(C(=O)OC)C(=C[C@H](C(C)(C)C)O[C@@H]2C)N(CCc2ccc(OC)c(OC)c2)C1=O	/	/	/	-8	/	/	/	/
CC(=O)c1c(C)[nH]c(C(=O)OCC(=O)N2c3ccccc3NC(=O)C2(C)C)c1C	0	30*	24	-4	0	397	1	5
COc1ccc(-c2cc3ccc(O)cc3oc2=O)cc1	0	22*	18	4	1	236	-20	-15
Cc1ccc(C(=O)N2CCN(c3ccccn3)CC2)cc1	1	-7	10	-5	0	503	/	/
COc1ccc2cc(S(=O)(=O)NCCCN3CCOCC3)ccc2c1	0	22*	-4	-4	0	338	2	6
